Screens deposited in PubChem by several laboratories.
B2AR ag: activates human beta-2 adrenergic receptor causing internalization; Am2.2-beta2AR cells, FAP receptor internalization, flow cytometry; P07550; 340,000 compounds, 0.43% hits; response, % (no concentration beside the values);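 active = response above a set limit, near 3 SD of response in nonfluorescent compounds, cut at about 42% in these data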
APJ antagonist: APJ receptor antagonism. P35414. CHO-K1 APJ beta-arrestin complementation, luminescence. inhibition, % at 20 µM. AID 2521. 330,000 compounds, 0.32% hits;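 active = inhibition above about 40% at 20 µM, limit read from the data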;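 also: cells challenged with 10 nM apelin-13 agonist together with compound; plate controls were apelin-13 plus DMSO wells for no effect and DMSO wells lacking apelin-13 for full effect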
APJ ag: agonists of human APJ apelin receptor; 330,000 compounds, 0.11% hits; activation, % at 20 µM; CHO-K1 APJ PathHunter beta-arrestin, luminescence; 0% DMSO wells, 100% apelin; P35414;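 active = activation more than six SD over the plate average, tested at 20 µM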;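 also: 0% = DMSO alone and 100% = apelin-13 at 10 nM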
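system = engineered CHO-K1 APJ arrestin reporter cells | input = 1000 cells per well | timing = overnight seeding, 90 min compound at 25 °C, 1 h detection | measured by = enzyme-fragment complementation luminescence | read-out = beta-arrestin recruitment to APJ as agonist activity, luminescent signal | control set = negative DMSO alone, positive Apelin-13 at 10 nM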
CXCR6 block: CXCR6 (human) receptor inhibition. inhibition, % at 20 µM. CHO-K1 PathHunter CXCR6 beta-arrestin, luminescence. 360,000 compounds, 0.36% hits. O00574; in the data active = inhibition above about 34%, passing the limit was not always enough;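 also: antagonist mode with CXCL16 agonist at 10 nM final; 0% = 10 nM CXCL16 with DMSO and 100% = unstimulated wells without agonist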
Target sequence (O00574 whole entry, looked up): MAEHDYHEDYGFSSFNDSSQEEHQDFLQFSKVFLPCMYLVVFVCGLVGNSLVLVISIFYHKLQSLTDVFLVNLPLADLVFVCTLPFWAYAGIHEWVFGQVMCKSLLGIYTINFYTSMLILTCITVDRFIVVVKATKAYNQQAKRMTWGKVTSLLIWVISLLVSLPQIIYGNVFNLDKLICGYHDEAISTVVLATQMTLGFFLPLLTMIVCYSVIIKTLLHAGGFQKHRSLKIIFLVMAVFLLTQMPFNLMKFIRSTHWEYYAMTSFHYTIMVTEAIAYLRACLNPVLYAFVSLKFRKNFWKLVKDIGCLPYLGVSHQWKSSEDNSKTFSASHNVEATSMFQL
PfGluPho inh: PfG6PD (Plasmodium falciparum) enzyme inhibition; PfGluPho enzyme, NADPH resazurin-diaphorase fluorescence; inhibition, % at 20 µM; 350,000 compounds, 0.78% hits; AID 504690;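 active = inhibition reaching at least a set limit at 20 µM in the primary screen, cut at about 59% in these data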;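 also: 0% = DMSO wells with substrate and 100% = DMSO wells lacking glucose-6-phosphate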
CCR6 antagonist: antagonists of human CCR6 receptor. 340,000 compounds, 0.49% hits. CHO-K1 CCR6 PathHunter beta-arrestin, luminescence, CCL20-stimulated. AID 493098. P51684. inhibition, % at 20 µM;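 active = compounds whose inhibition of the agonist-driven luminescence signal at 20 µM reaches about 50%, limit read from the data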;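 also: cells stimulated with CCL20 at 14 nM final; plate controls were DMSO with CCL20 for no effect and DMSO without agonist for full effect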
PfGluPho conf: confirmation of Plasmodium falciparum G6PD inhibitors; 2,400 compounds, 34% hits; AID 504753; recombinant PfGluPho, NADPH-diaphorase-resazurin fluorescence; inhibition, % at 20 µM; shares compounds with PfGluPho inh;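 active = inhibition of at least 50% at 20 µM in any single replicate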;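 also: 0% = DMSO with substrate and 100% = DMSO lacking glucose-6-phosphate substrate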
Diaph ctr 10uM: inhibits diaphorase or oxidizes, flagging false PfG6PD hits; shares compounds with PfGluPho inh; diaphorase-coupled resazurin reduction, fluorescence, NADPH 10 uM; inhibition, % at 20 µM; 820 compounds, 39% hits;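 active = average inhibition reaching 50% or more with the compound at 20 µM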;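 also: resorufin red fluorescence formed as diaphorase reduces resazurin using NADPH; 0% = DMSO with enzyme and 100% = DMSO without enzyme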
Diaph ctr 30uM: diaphorase inhibition or oxidation at 30 uM NADPH. shares compounds with PfGluPho inh. Diaphorase/resazurin coupled assay, resorufin fluorescence. inhibition, % at 20 µM. 820 compounds, 29% hits. AID 504863;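 active = inhibition averaging 50% or more, tested at 20 µM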;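 also: 0% = DMSO with enzyme and 100% = DMSO wells lacking diaphorase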
Numbers without * were called inactive; x = not tested or not shown. Most compounds without a hit are left out; they make up all but 1.7% or so of the library.

SMILES	B2AR ag	APJ antagonist	APJ ag	CXCR6 block	PfGluPho inh	CCR6 antagonist	PfGluPho conf	others
O=C(Nc1ccc(-c2nc3ccccc3o2)cc1)c1ccc2c(c1)OCO2	-14	-1	-1	4	-8	-3	x
CC1=CC(=O)C=C(C)C1=NOc1ccccc1[N+](=O)[O-]	10	-45	9	-19	69*	7	-6
COc1ccc(Nc2nc(-c3ccccc3)c(C(=O)Nc3cccnc3)s2)cc1	4	-7	-2	-4	65*	11	16
Cc1ccc(N2CCN(C(=O)c3nn(C)c4c3CS(=O)(=O)c3ccccc3-4)CC2C)cc1 (stereo unspecified)	10	0	0	4	-1	10	x
Cc1ccc(S(=O)(=O)N(C)c2ccc(C(=O)NC3CCCCC3)cc2)cc1	x	x	x	1	3	x	x
COc1ccc(NC(=O)CN(C)C(=O)Cc2n[nH]c(=O)c3ccccc23)cc1	7	-36	5	0	17	-15	x
CCc1c(C)nc2cc(-c3ccc(OC)c(OC)c3)nn2c1NCC1CC1	18	2	3	-2	62*	-10	6
CC(=O)COc1cc(C)cc2oc(=O)cc(-c3ccccc3)c12	-6	-9	-3	-3	-20	14	x
O=C(CNC(=O)c1ccccc1)NCc1nc2ccccc2[nH]1	6	11	-1	-12	0	9	x
COc1cc(CN2CCN(CCCc3ccccc3)C(CCO)C2)cc(OC)c1O (stereo unspecified)	-6	-1	2	2	61*	-13	57*	Diaph ctr 10uM=7;Diaph ctr 30uM=1
COC(=O)CCC(=O)OC1(C)C(=O)C2=CN(C3CC3)C(c3ccc(OC)cc3)=CC2=C(Br)C1=O (stereo unspecified)	7	-136	14	-4	72*	-8	52*	Diaph ctr 10uM=46;Diaph ctr 30uM=49
O=C(NNC(=O)c1c(O)c2ccccc2[nH]c1=O)c1ccccc1Br	-2	-13	-3	-8	-50	4	x
Nc1cccc2c1C(=O)N(CCOc1ccccc1F)C2=O	0	6	-2	-8	7	8	x
COc1cc(S(=O)(=O)N2CCOCC2)cc(C(=O)OCC(=O)NCc2ccco2)c1OC	-1	0	-3	-10	4	-2	x
CN1C(N)=NC(=O)/C1=C\c1ccc(Br)cc1	-1	4	-1	0	-1	8	x
Clc1ccc(N=c2ssnc2Cl)nc1	14	12	0	-2	87*	17	52*	Diaph ctr 10uM=-22;Diaph ctr 30uM=-18
C=CCc1c(C)[nH]c(=S)c(C#N)c1C	2	-49	2	7	73*	-1	56*	Diaph ctr 10uM=-13;Diaph ctr 30uM=-21
COc1cccc(/C=N/NC(=O)CSc2cccc3cccnc23)c1	6	24	-1	19	69*	42	54*	Diaph ctr 10uM=64*;Diaph ctr 30uM=41
CCNC(=O)C1(C)CCN1CCS(=O)(=O)c1ccc(C)cc1 (stereo unspecified)	x	x	x	1	x	x	x
Cc1ccc(Nc2nnc(SCC(=O)c3ccc(O)cc3O)s2)cc1	9	2	-4	-5	68*	12	33
COc1cccc2nc3cc(C)c(C)cc3nc12	9	-80	1	-16	96*	-2	57*	Diaph ctr 10uM=46;Diaph ctr 30uM=43
c1ccc(Sc2ccncc2)cc1	x	x	x	-2	12	x	x
COc1cc2nc(N(CCCN(C)C)C(=O)c3ccc(S(=O)(=O)N4CCc5ccccc54)cc3)sc2cc1OC	12	22	0	6	46	13	x
COC(=O)c1cc(S(=O)(=O)NCc2cccc(Br)c2)c[nH]1	-1	0	0	5	12	-6	x
COC(=O)c1sccc1NC(=O)Nc1ccccc1OC	-2	6	-4	3	48	0	x
SMILES	B2AR ag	APJ antagonist	APJ ag	CXCR6 block	PfGluPho inh	CCR6 antagonist	PfGluPho conf	others
CCOC(=O)CNc1c(-c2ccc(OC)cc2)nc2ccc(Cl)cn12	0	-8	-5	-3	74*	2	26
CC(C)S(=O)(=O)c1csc(NC(=O)Nc2cc(Cl)ccc2Cl)c1Cl	-1	17	5	-13	86*	8	4
CC(C)CN1C=C2C(=O)C(C)(OC(=O)CCc3ccccc3)C(=O)C=C2C=C1c1ccc(C#N)cc1 (stereo unspecified)	4	-62	15	-24	58	-10	x
Cc1ccc(NC(=S)NC(=O)C2CC2)c(C)c1	-6	16	-3	-3	1	-10	x
CC(C)NC(=S)NNc1nc2ccccc2s1	3	-37	5	10	74*	15	22
CCN(CC)c1ccc(NC(=O)COc2ccccc2C)cc1S(=O)(=O)Nc1ccccc1OC	2	-7	-3	3	61*	11	23
c1ccc(-c2nc3cc4ccccc4cc3[nH]2)nc1	3	1	-2	-1	89*	35	37
O=C(CCSCCC(=O)NN=Cc1cccc(Cl)c1)NN=Cc1cccc(Cl)c1	-2	x	x	-7	86*	1	88*	Diaph ctr 10uM=79*;Diaph ctr 30uM=66*
O=C(Nc1ccc(Br)cc1)c1cc2ccccn2n1	-1	-11	-1	-6	71*	9	29
O=C(Nc1sc2c(c1C(=O)O)CCCC2)c1cccc(Cl)c1	4	-2	0	9	62*	-19	38
O=C(c1ccccc1)n1c(=O)cc[nH]c1=O	-5	-1	-3	5	-4	-2	x
Clc1ccc(-c2nnnn2-c2ccc(Cl)cc2)cc1	-16	19	-5	-8	5	17	x
COc1cccc(NC(=O)Cn2c(=O)n(CCC(=O)NC3CCN(Cc4ccccc4)CC3)c(=O)c3ccccc32)c1	-6	-1	1	16	-3	15	x
Oc1ccc(N2CCN(Cc3c(-c4ccccc4)nc4ccccn34)CC2)cc1	-17	-20	1	8	59*	12	-1
CCOC(=O)C1=C(CSc2nc(-c3ccncc3)ccc2C#N)OC(N)=C(C#N)C1c1ccc(OC)cc1 (stereo unspecified)	-6	-7	4	16	59*	7	10
CCn1c(C)nc2cc(C(=O)N/N=C/c3ccc(O)c(O)c3O)ccc21	14	x	x	-12	85*	8	90*	Diaph ctr 10uM=86*;Diaph ctr 30uM=89*
COc1ccc(C(=O)O)cc1S(=O)(=O)NCc1ccccn1	11	9	-2	3	14	-11	x
Cn1ccnc1C(=O)c1ccc(Cl)c(S(=O)(=O)N2CCOCC2)c1	1	-6	-4	5	-10	6	x
CCOC(=O)c1c(NC(=O)c2ccccc2Br)sc2c1CCc1ccccc1-2	20	12	-6	-8	64*	5	30
